An excerpt weighted towards active compounds, which were near 1.9% of everything screened.
MT stabilize HCS: microtubule stabilizers in HeLa cells, primary screen, imaging, high-content imaging. HeLa tubulin immunostaining HCS, 24 h; share of cells brighter than vehicle mean+2SD. % tubulin-high responders, % at 10 µM. 200,000 tested, 0.83% active. AID 2205, 2009;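 active means plate Z-score above 3 for both tubulin-high and condensed-nucleus cell shares, with cell loss under 80%, at 10 µM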;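 further: anti alpha tubulin signal scored within the nucleus-defined area of each cell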
Insulin prom up: insulin promoter activators in MIN6 cells, imaging, high-content screening, mouse beta cells; z-score at 5 µM; 190,000 tested, 0.3% active; MIN6 insulin promoter-GFP reporter; hits give high values; AID 1625, 2009;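 active means z-score above 3 at 5 µM with at least 500 cells counted in the well; inconclusive means wells under 500 cells, flagged as cytotoxic or low count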
Autophagy HCS: autophagy modulators in MEF cells, primary screen, imaging, high-content, MEF GFP-LC3. MEF GFP-LC3 puncta imaging; test concentration mostly 10 µM. calls only at 10 µM (by protocol). 190,000 tested, 0.98% active;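 active means percentage of spot-positive cells more than 3 SD above its plate mean, without a fluorescence outlier flag or 80% toxicity; inconclusive means no clear call, values can overlap the other calls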;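 further: spot-positive cell cutoff set from DMSO-treated cells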
HSV augment: enhancers of HSV replication in host cells, fold increase, host cell viability; HSV replication augmentation in cells; maximum fold increase; 220,000 tested, 0.005% active; in the data active means maximum fold increase above about 1.5; inconclusive means no clear call, values can overlap the other calls; tested in PC3 cells
Furin inhibitor: human furin inhibitors, primary screen, biochemical, fluorescence intensity | 220,000 tested, 0.061% active | purified furin, fluorogenic substrate cleavage | P09958 | inhibition, % at 20 µM or 30 µM | AID 463115, 2010; in the data active means inhibition above about 25%
Target sequence (P09958 108-714 limits assumed): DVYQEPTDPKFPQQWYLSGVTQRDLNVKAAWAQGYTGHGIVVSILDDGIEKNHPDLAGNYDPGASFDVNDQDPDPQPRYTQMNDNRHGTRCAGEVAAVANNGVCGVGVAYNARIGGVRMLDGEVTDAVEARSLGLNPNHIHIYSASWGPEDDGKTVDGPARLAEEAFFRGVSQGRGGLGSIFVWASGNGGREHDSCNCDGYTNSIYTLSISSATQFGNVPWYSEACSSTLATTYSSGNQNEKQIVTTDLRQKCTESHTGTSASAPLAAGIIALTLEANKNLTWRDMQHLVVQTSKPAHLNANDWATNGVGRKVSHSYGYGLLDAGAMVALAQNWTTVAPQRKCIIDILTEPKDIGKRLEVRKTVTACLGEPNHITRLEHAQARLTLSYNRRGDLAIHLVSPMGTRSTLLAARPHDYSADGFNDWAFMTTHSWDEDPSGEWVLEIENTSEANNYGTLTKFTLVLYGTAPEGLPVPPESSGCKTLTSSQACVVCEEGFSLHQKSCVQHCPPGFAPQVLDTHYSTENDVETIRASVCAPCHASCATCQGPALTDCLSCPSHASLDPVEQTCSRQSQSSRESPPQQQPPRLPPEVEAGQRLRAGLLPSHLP
b-catenin transl: modulators of beta-catenin nuclear translocation, primary screen, imaging, HeLa cells, immunofluorescence, high-content | 190,000 tested, 0.3% active | nuclear translocation activity, % at 5 µM;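 active means nuclear translocation activity above 50% at 5 µM, with a well cell count of 50 or more; inconclusive means wells under 50 cells across six images, flagged as toxic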;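 further: per-cell ratio of nuclear to cytoplasmic median beta-catenin stain intensity; plate controls were DMSO negative control for no effect and GSK-3 inhibitor IX positive control for full effect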
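Test system: human HeLa cells, native beta-catenin. Compound dosing: 5 µM primary single dose, 0.1% DMSO, 0.02–20 µM confirmation series. Incubation: compound exposure 24 h at 37°C. Detection: beta-catenin immunostaining with DAPI counterstain, 20x imaging, 6 fields/well. Read-out basis: Nuclear/cytoplasmic beta-catenin signal ratio, % activation.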
* = called active by the depositor; i = inactive; u = inconclusive; x = not tested or not shown; + = active, no number.

SMILES | MT stabilize HCS | Insulin prom up | Autophagy HCS | HSV augment | Furin inhibitor | b-catenin transl
CCCN1C(=O)/C(=C/c2ccc(N3CCOCC3)cc2)NC1=S | 2 | x | i | 1.6* | -27 | -5
O=C(Nc1ccccc1N1CCOCC1)c1ccc2nc[nH]c2c1 | 4 | 0.26 | i | i | -18 | -2
COc1cccc(C2CC(=O)Nc3cc4c(cc32)OCCO4)c1OC(C)C (centres undefined) | 5 | 0.07 | i | i | -7 | 0
COC(=O)[C@@]1(Cc2ccccc2)[C@H]2c3cc(C(=O)N4CCCC4)n(CCSCCO)c3C[C@H]2CN1C(=O)c1ccccc1 | 4 | -1.4 | + | x | -9 | 3
CC(C)OCC(O)CN1CCNCC1 (centres undefined) | 3 | x | i | i | -16 | x
CCOC(=O)CN1CC23C=CC(O2)C(C(=O)Nc2ccc(OC)cc2OC)C3C1=O (centres undefined) | 7 | x | x | i | -23 | 0
Cc1ccc2[nH]c3c(c2c1)CN(C(=O)CN1c2ccc(F)cc2CCC1C)CC3 (centres undefined) | 38* | -0.45 | i | i | 0 | 30
COc1ccc(CN2CCN(C(=O)C3CCC(CNS(=O)(=O)c4ccc(C)cc4)CC3)CC2)c(OC)c1OC (centres undefined) | 6 | -1.5 | + | i | -26 | -2
COc1cc(/C=C2/SC(=S)N(C)C2=O)ccc1OC(=O)c1ccco1 | 7 | 0 | i | u | -3 | 4
COc1ccc(OC)c(-c2c3cc(O)c(=O)cc-3oc3cc(O)c(O)cc23)c1 | 6 | -0.57 | i | u | 7 | 0
CN(C)c1ccccc1C(=O)c1ccccc1N(C)C | 55* | 0.23 | x | i | -15 | 17
CC1CCCCC1NCc1cccc([N+](=O)[O-])c1 (centres undefined) | 3 | 0.03 | i | i | -4 | 0
COc1ccc(-n2cc(C#N)c(=O)n(Cc3ccc(F)cc3)c2=O)cc1 | 24* | 0.33 | i | i | -30 | 31
Cc1ccccc1-c1nnc(-c2ccccc2)o1 | 4 | 1.6 | i | i | -15 | -5
N#CC(c1nc2ccccc2nc1N1CCCC1)S(=O)(=O)c1ccccc1 (centres undefined) | 4 | -0.16 | i | u | -22 | 0
COc1ccc(N2CCN(C(=O)Cn3cnc4c(cnn4-c4ccccc4)c3=O)CC2)cc1 | 2 | -0.98 | i | i | -9 | -1
Cc1ccc(S(=O)(=O)Nc2ccc(O)c3ncccc23)cc1 | 10 | -1.4 | i | i | -22 | 58*
COc1ccccc1/C=N/NC(=O)CSc1cc(C)nc2ccccc12 | 27* | -1.6 | i | i | -29 | 35
CCc1ccc2c(c1)cc(CN(C(=S)Nc1ccc(Cl)cc1)C1CC1)c1nnnn12 | 1 | 0.54 | + | i | -12 | -1
COc1ccc(C2SCC(=O)N2CCc2ccc(OC)c(OC)c2)cc1 (centres undefined) | 18* | -0.28 | i | i | -11 | 82*
N=c1c2c(-c3ccccc3)c(-c3ccccc3)n(Cc3ccco3)c2ncn1Cc1ccccc1 | 5 | x | + | i | -11 | x
O=C1c2ccccc2S(=O)(=O)c2cc(C(=O)N3CCN(c4ccc(Cl)cn4)CC3)ccc21 | x | x | x | i | x | x
NC(=O)c1ccccc1OC1CCC1 | x | -0.78 | x | i | -22 | 0
CCOC(=O)CN1CC23C=CC(O2)C(C(=O)Nc2cc(OC)ccc2OC)C3C1=O (centres undefined) | 3 | 4.2* | i | i | -32 | -3
CN(Cc1cccs1)C(=O)Cn1cnc2ccccc2c1=O | 2 | x | + | i | -15 | -1
SMILES | MT stabilize HCS | Insulin prom up | Autophagy HCS | HSV augment | Furin inhibitor | b-catenin transl
Cc1nc2ccccc2n1-c1nc(-c2ccco2)cc(C(F)(F)F)n1 | 32 | u | + | i | -20 | 12
NC(=O)c1cc2ccccc2oc1=NCc1ccccc1 | 3 | 0.06 | i | i | -11 | -2
O=S(=O)(CCSc1ccccn1)c1nc2ccccc2s1 | 5 | 1.2 | + | i | -18 | x
O=C(CSCc1c(F)cccc1Cl)Nc1cccnc1 | 1 | -0.41 | + | i | -17 | -1
Cn1cccc1/C=C1\CC(C(C)(C)C)C/C(=C\c2cccn2C)C1=O (centres undefined) | 1 | x | + | u | -11 | -7
CCOc1ccc(Nc2nc(NCC3CCCO3)c3ccccc3n2)cc1 (centres undefined) | 6 | u | + | i | -12 | 2
CCOc1ccccc1C1CC(=O)Nc2cc3c(cc21)OCO3 (centres undefined) | 29* | -2.7 | i | i | -27 | 2
COc1cc(N=Nc2cccc(S(N)(=O)=O)c2)c2ccccc2c1N | x | 5.9* | x | u | -2 | 0
COc1ccc(C(=O)NC(=S)Nc2cc(C)ccn2)cc1[N+](=O)[O-] | 2 | -0.07 | i | i | -6 | x
CCCCOP(=O)(c1ccc(N(C)C)cc1)C(Nc1ccccc1)c1ccccc1 (centres undefined) | 6 | -0.08 | i | i | 16 | 2
Cn1ncc(N=Cc2ccc([N+](=O)[O-])cc2)c1C(=O)Nc1ccccc1 | 3 | 0 | i | i | -20 | 0
CCCN(CCC)Cc1cc(=O)oc2cc3c(cc12)CCC3 | x | -0.8 | x | i | -11 | -2
CCOC(=O)/C=C/C(=O)Nc1ccc(Oc2ccccc2)cc1 | 2 | -0.14 | i | i | -26 | 2
Cc1ccc(Cn2nc(C)c(NC(=O)c3nn(C)cc3Cl)c2C)cc1 | 4 | x | i | i | 25* | -1
CCOC(=O)O[C@]1(C(=O)OCCl)CC[C@H]2[C@@H]3CCC4=CC(=O)C=C[C@]4(C)[C@H]3[C@@H](O)C[C@@]21C | x | x | x | i | x | x
COc1cccc(C2=NOC(C(=O)NCc3ccc(F)cc3)C2)c1 (centres undefined) | 6 | 0.44 | i | x | -13 | 6
c1csc(COc2ccccc2CNC2CCCCC2)c1 | 6 | -1.6 | i | i | -14 | -1
Cc1ccc(/C=N/NC(=O)CCCOc2ccc(Cl)cc2Cl)cc1 | 15 | -0.51 | i | i | -22 | 115*
O=c1c(/C=N/Nc2ccccc2)c(Sc2nnnn2-c2ccccc2)nc2ccccn12 | 3 | x | + | x | 5 | -1
CCOc1ccc2[nH]c(=O)c(CN(CCc3ccccc3)C(=O)N3CCOCC3)cc2c1 | 2 | 5.5* | i | x | -16 | 0
O=[N+]([O-])c1ccc(Cl)cc1N1CCOCC1 | 3 | x | i | i | -6 | -1
CCOC(=O)c1ccc(NC(=O)C(C)NS(=O)(=O)c2ccc(OC)cc2)cc1 (centres undefined) | 3 | 0.65 | i | i | -26 | -1
Cc1ccc(/C=N/NC(=O)c2cc(C3CC3)nc3ccccc23)o1 | 23* | u | i | i | -8 | 28
CCOC(=O)c1ccc(CSc2nnc(-c3ccncc3)n2N)cc1 | 3 | 3.8* | i | i | -26 | -2
